Measurements from BindingDB's records for doi:10.1021/jm500521n (Saarland University, 2014).

Biological target: T1, Nitric oxide synthase, inducible (Mus musculus, UniProt P29477)
T1 sequence (P29477 whole entry): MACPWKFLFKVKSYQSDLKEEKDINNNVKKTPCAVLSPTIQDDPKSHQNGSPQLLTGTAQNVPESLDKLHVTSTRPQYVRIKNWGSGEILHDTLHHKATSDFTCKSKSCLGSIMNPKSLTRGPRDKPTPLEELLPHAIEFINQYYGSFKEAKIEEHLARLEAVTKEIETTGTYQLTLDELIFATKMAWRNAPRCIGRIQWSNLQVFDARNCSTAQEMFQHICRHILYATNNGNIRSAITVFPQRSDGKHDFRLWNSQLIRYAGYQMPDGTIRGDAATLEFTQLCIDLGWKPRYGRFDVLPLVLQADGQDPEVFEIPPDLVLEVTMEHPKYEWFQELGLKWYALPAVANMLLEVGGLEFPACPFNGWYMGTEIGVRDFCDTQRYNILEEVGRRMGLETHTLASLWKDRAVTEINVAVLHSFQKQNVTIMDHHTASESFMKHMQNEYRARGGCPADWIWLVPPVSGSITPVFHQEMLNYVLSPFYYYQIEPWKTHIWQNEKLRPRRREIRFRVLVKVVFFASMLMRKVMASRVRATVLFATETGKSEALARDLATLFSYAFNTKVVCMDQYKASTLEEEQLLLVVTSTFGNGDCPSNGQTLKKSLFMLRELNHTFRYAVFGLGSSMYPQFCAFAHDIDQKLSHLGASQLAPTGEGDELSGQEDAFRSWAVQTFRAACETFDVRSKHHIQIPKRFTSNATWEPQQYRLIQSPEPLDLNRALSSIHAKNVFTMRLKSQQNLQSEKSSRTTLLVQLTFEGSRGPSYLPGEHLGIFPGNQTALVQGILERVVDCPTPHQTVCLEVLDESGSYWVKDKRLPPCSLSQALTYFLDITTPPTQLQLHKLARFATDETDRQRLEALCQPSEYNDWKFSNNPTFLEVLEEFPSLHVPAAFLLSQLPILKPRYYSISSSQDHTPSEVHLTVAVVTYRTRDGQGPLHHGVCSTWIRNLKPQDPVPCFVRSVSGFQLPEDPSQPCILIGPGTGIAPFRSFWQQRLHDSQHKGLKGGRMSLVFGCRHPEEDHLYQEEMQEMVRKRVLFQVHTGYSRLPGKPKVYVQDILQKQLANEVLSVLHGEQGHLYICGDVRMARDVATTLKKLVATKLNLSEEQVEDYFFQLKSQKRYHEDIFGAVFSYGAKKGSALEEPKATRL
Assay: Inhibition of iNOS induction in mouse RAW264.7 cells assessed as NO production
Procedure, shortened: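 RAW 264.7 cells seeded at 8 × 10⁴ per well in DMEM/10% FBS and grown 2 days. Then exposed to LPS with compound or DMSO for 20 h. Supernatant nitrite measured by Griess reaction (sulfanilamide/NED) at 550 nm minus 620 nm background, quantified against a sodium nitrite standard curve. At least four experiments in triplicate.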

SMILES	IC50
COc1cc(C=CC(=O)CC(=O)C=Cc2ccc(O)c(OC)c2)ccc1O	0.8 µM
CC(C)(C)C1=NN(c2cccc(Cl)c2)C(c2ccc(F)c(O)c2)C1 (stereo not given)	4.6 µM
CC(C)(C)C1=NN(c2ccc(Cl)cc2)C(c2ccc(O)cc2)C1 (stereo not given)	7.5 µM
Oc1ccc(C2CC(c3cccs3)=NN2c2ccc(Br)cc2)cc1 (stereo not given)	3.4 µM
Oc1ccc(C2CC(c3cccs3)=NN2c2ccc(C(F)(F)F)cc2)cc1 (stereo not given)	2.4 µM
